Columns and labels:
[1] = molecular target: T1, Muscarinic acetylcholine receptor M2 (Rattus norvegicus, UniProt P10980); experiment: The compound was tested in vitro for binding activity against M2 muscarinic receptor in homogenates of the brainstem of rat using [3H]quinuclidinyl benzilate (QNB) as radioligand; assay type: tissue-based, Brain
T1 sequence (P10980 whole entry): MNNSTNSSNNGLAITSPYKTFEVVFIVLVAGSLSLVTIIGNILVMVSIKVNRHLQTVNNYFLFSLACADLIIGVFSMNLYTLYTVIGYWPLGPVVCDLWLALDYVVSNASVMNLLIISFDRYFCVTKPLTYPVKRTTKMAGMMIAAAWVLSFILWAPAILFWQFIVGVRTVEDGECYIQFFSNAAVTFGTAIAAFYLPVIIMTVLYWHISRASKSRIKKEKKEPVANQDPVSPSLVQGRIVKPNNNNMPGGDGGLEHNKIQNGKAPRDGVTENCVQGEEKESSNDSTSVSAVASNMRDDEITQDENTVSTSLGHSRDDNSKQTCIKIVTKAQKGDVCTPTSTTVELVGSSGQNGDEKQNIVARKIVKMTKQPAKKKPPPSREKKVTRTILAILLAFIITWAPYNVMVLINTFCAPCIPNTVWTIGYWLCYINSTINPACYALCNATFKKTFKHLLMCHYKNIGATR
Procedure, shortened: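 Competition binding on rat brainstem homogenate with [3H]-QNB in 50 mM Tris buffer (pH 7.4) for 90 min at 25 °C. Separation is by rapid GF-B filtration with scintillation counting. 2 μM atropine defines non-specific binding. DMSO stays under 0.1%. Ki is taken from IC50 via Cheng–Prusoff using radioligand concentration and Kd.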

[2] = molecular target: T2, Muscarinic acetylcholine receptor M1 (Rattus norvegicus, UniProt P08482); experiment: The compound was tested in vitro for binding activity against M1 muscarinic receptor in homogenates of the cerebral cortex of rat using [3H]pirenzepine as radioligand; assay type: tissue-based
T2 sequence (P08482 whole entry): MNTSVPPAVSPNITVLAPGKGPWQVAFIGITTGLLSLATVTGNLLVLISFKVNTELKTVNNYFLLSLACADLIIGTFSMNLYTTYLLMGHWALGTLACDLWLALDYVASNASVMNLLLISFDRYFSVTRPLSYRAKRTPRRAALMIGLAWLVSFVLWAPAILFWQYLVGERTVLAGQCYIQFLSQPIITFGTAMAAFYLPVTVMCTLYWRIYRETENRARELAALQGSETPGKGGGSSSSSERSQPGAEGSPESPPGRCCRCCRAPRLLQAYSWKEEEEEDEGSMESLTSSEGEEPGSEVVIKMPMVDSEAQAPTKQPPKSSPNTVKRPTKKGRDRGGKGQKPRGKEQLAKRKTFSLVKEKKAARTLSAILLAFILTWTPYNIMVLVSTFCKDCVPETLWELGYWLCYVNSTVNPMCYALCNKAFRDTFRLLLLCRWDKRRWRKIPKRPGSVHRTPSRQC
Procedure, shortened: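 Rat cerebral cortex homogenate with [3H]-pirenzepine in 50 mM Tris buffer pH 7.4, 25 °C for 90 min. Bound ligand is separated by rapid GF-B filtration and counted by liquid scintillation. Non-specific binding is defined with 2 μM atropine. Compounds in DMSO, below 0.1% final. Ki = IC50/(1 + L/Kd) by Cheng–Prusoff.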

Q: For `C[C@H]1CCC[C@H](/C=C/[C@@H]2[C@H]3COC(=O)[C@H]3C[C@H]3CCCC[C@@H]32)N1C` (stereo in doubt), which “-Log Ki” value [1] is on record?
A: 6.4

Q: And the Ki [2]?
A: 501 nM

Q: What does the source list for `C[C@H]1CCC[C@H](/C=C/[C@H]2[C@H]3COC(=O)[C@H]3C[C@H]3CCCC[C@@H]32)N1C` (stereo in doubt; 2)?
A: Ki [1]: 7.94 nM; Ki [2]: 39.8 nM

Q: What does the source list for `C[C@@H]1OC(=O)[C@H]2C[C@H]3CCCC[C@@H]3[C@@H](/C=C/[C@H]3CCC[C@H](C)N3C)[C@@H]12` [HIMBACINE]?
A: Ki [1]: 12.6 nM; Ki [2]: 79.4 nM

Q: Which Ki [1] does the source give for `C[C@H]1CCC[C@H](/C=C/[C@@H]2[C@H]3COC(=O)[C@H]3C[C@H]3CCCC[C@@H]32)N1C` (stereo in doubt; 3) here?
A: 398 nM

Q: What about the Ki [2] of the same compound?
A: 631 nM

Q: For `C[C@H]1CCC[C@H](/C=C/[C@H]2[C@H]3COC(=O)[C@H]3C[C@H]3CCCC[C@@H]32)N1C` (stereo in doubt), which Ki [1] is on record?
A: 794 nM

Q: And the Ki [2]?
A: 1000 nM
